Active and inactive are the calls of the source. No cut-off for these calls is given here.
Experiments:
Small intestine = test: Effective permeability in Wistar rat small intestine assessed as absorption rate coefficient at 50 uM measured after 5 mins in every 5 min interval up to 30 mins; format: ADME, tissue-based
Method in brief: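 Male Wistar rats fasted 2 h with water available, then anaesthetised with diazepam (1.67 mg/kg), ketamine (50 mg/kg) and atropine (1 mg/kg) and kept at 37°C on a heated surface. In situ intestinal perfusion. Perfusate sampled from 5 min at 5 min intervals up to 30 min. Absorption rate constant (Ka) and Peff derived.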

[1] = Effective permeability from apical to basolateral side in human Caco2 cells at 50 uM after 15 to 90 mins by HPLC analysis; format: ADME, cell-based; details: Caco-2, read-out: Peff
Method in brief: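 Caco-2 monolayers grown 19-22 days on polycarbonate transwell inserts (4.2 cm², 0.4 µm pore) at 37 °C, 5% CO2; TEER checked before and after each run. Compound added to donor side at 37 °C, 50 rpm. Receiver sampled at 15, 30, 60 and 90 min; donor sampled at start and end. HPLC analysis. Sodium azide, when used, placed on both sides. Three independent experiments.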

[2] = Effective permeability in Wistar rat small intestine at 50 uM measured after 5 mins in every 5 min interval up to 30 mins; format: ADME, tissue-based; details: not told, read-out: Peff
Method in brief: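 In situ intestinal perfusion in male Wistar rats fasted 2 h with water allowed. Anaesthesia with diazepam (1.67 mg/kg), ketamine (50 mg/kg) and atropine (1 mg/kg); animals kept at 37 °C. Perfusate sampled every 5 min from 5 to 30 min; absorption rate constant and Peff derived.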

A-375 [3] = test: Cytotoxicity against human A375 cells after 24 hrs by MTT assay; format: functional, cell-based; details: A-375, 24 h
Method in brief: (§1)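 Cells seeded at 25000 per well and held 24 h at 37 °C in 5% CO2. Medium was then renewed and compounds added at increasing concentrations (DMSO 0.1%, or water for topotecan) for 24 h. MTT solution (5 mg/mL) was added for 3 h at 37 °C, then absorbance read at 570 nm, corrected at 630 nm. IC50 in µM.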

Jurkat = test: Cytotoxicity against human Jurkat cells after 24 hrs by MTT assay; format: functional, cell-based; method in brief: as §1
MDA-MB-231 [4] = test: Induction of apoptosis in human MDA-MB-231 cells assessed as inhibition of DNA synthesis after 24 hrs by BrdU staining-based ELISA; format: functional, cell-based
Method in brief: (§2)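 Cells seeded at 25,000/well; compounds added 24 h after seeding at a range of concentrations and incubated 24 h. Cells fixed, then colorimetric BrdU-incorporation ELISA. Absorbance read at 370-492 nm over 3 intervals of 5 min. Mean of three separate experiments with triplicate samples.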

HeLa [5] = test: Cytotoxicity against human HeLa cells after 24 hrs by MTT assay; format: functional, cell-based; method in brief: as §1
MDA-MB-231 [6] = test: Cytotoxicity against human MDA-MB-231 cells after 24 hrs by MTT assay; format: functional, cell-based; details: MDA-MB-231, 24 h; method in brief: as §1
A-375 [7] = test: Induction of apoptosis in human A375 cells assessed as inhibition of DNA synthesis after 24 hrs by BrdU staining-based ELISA; format: functional, cell-based; method in brief: as §2
A-375 [8] = test: Induction of apoptosis in human A375 cells assessed as p53 phosphorylation at Ser15 by Western blotting analysis; format: functional, cell-based
Method in brief: (§3)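 Cells treated 24 h. About 10^6 cells lysed on ice 15 min in Hepes pH 7.4/Triton X-100 buffer with phosphatase and protease inhibitors, then spun 13,000 × g. 30 µg protein run on 12% SDS-PAGE and blotted to nitrocellulose. Primary anti-phospho-p53 (Ser15) and anti-p53 at 1:1000 for 2 h at room temperature, then HRP secondary and ECL densitometry. Results referred to untreated control.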

A-375 [9] = test: Induction of apoptosis in human A375 cells assessed as inhibition of DNA synthesis at 0.8 to 1.6 uM after 24 hrs by BrdU staining-based ELISA; format: functional, cell-based
Method in brief: (§4)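 BrdU colorimetric cell proliferation ELISA. Cells seeded at 25,000 per well, compounds added 24 h after seeding and incubated 24 h. Cells fixed and the immunoassay run per kit. Absorbance read at 370-492 nm over 3 intervals of 5 min; absorbance difference proportional to BrdU incorporation. Mean of three separate experiments in triplicate, compared with untreated control.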

HeLa [10] = test: Induction of apoptosis in human HeLa cells assessed as inhibition of DNA synthesis at 0.8 to 1.6 uM after 24 hrs by BrdU staining-based ELISA; format: functional, cell-based; method in brief: as §4
HeLa [11] = test: Induction of apoptosis in human HeLa cells assessed as inhibition of DNA synthesis after 24 hrs by BrdU staining-based ELISA; format: functional, cell-based; method in brief: as §2
MDA-MB-231 [12] = test: Induction of apoptosis in human MDA-MB-231 cells assessed as inhibition of DNA synthesis at 0.8 to 1.6 uM after 24 hrs by BrdU staining-based ELISA; format: functional, cell-based; method in brief: as §4
HeLa [13] = test: Induction of apoptosis in human HeLa cells assessed as p53 phosphorylation at Ser15 by Western blotting analysis; format: functional, cell-based; method in brief: as §3
MDA-MB-231 [14] = test: Induction of apoptosis in human MDA-MB-231 cells assessed as p53 phosphorylation at Ser15 by Western blotting analysis; format: functional, cell-based; method in brief: as §3

| SMILES | Ka (Small intestine) [h⁻¹] | Papp A→B at 50 µM [1] [nm/s] | Papp at 5 min, 50 µM [2] [nm/s] | IC50 (A-375 [3]) [µM] | IC50 (Jurkat) [µM] | inhibition (MDA-MB-231 [4]) | IC50 (HeLa [5]) [µM] | IC50 (MDA-MB-231 [6]) [µM] | inhibition (A-375 [7]) | Activity (A-375 [8]) | Activity (A-375 [9]) | Activity (HeLa [10]) | inhibition (HeLa [11]) | Activity (MDA-MB-231 [12]) | Activity (HeLa [13]) | Activity (MDA-MB-231 [14]) |
| --- | --- | --- | --- | --- | --- | --- | --- | --- | --- | --- | --- | --- | --- | --- | --- | --- |
| COCCc1ccc(OCC(O)CNC(C)C)cc1 (stereo unspecified) [METOPROLOL] | 2.3 | 230 | 553 | – | – | – | – | – | – | – | – | – | – | – | – | – |
| CC[C@@]1(O)C(=O)OCc2c1cc1n(c2=O)Cc2cc3c([N+](=O)[O-])cccc3nc2-1 [RUBITECAN] | – | – | – | 0.138 | 0.128 | Dose-dependent effect | 0.343 | 0.479 | Dose-dependent effect | Active | Active | Active | Dose-dependent effect | Active | inactive | Active |

Reference: ChEMBL document CHEMBL3351736, “A promising camptothecin derivative: Semisynthesis, antitumor activity and intestinal permeability” (Eur J Med Chem, 2014)
